Screening results as filed in PubChem BioAssay.
SENP8 block-1 = human SENP8 protease inhibitors, primary screen, biochemical, fluorescence, Nedd8 protein substrate, uHTS; recombinant SENP8; inhibition, % at 20 µM; 360,000 compounds, 0.64% hits; Sentrin-specific protease 8 (Homo sapiens), Q96LD8; in the data active means inhibition mostly above about 40%, no sharp cut-off; inactive means mostly below about 27%
Apaf-1 inh = inhibitors of human Apaf-1 apoptosome, primary screen, biochemical, DEVD-Rh110 fluorescence, uHTS. Apoptotic protease-activating factor 1 (Homo sapiens), O14727. reconstituted apoptosome caspase-3 activity. inhibition, % at 20 µM. 330,000 compounds, 0.71% hits. AID 489030, 2010; active means inhibition of at least 40% at 20 µM;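 further: plate controls were DMSO wells for no effect and DEVD-CHO caspase inhibitor wells for full effect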
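System: Apoptosome proteins | Medium: Hepes pH 7.5 with detergent and BSA | Also added: Cytochrome c trigger plus (Z-DEVD)2-Rh110 caspase-3 substrate | Incubation: 30 min compound preincubation, 50 min activation, room temperature | Detection: Rhodamine 110 fluorescence at Ex 480/Em 540 nm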
SENP8 block-2 = SENP8 protease inhibitors, primary screen, biochemical, luminescence; purified SENP8, Z-RLRGG-aminoluciferin cleavage; inhibition, % at 10 µM; 330,000 compounds, 1.2% hits; AID 2540, 2010; in the data active means inhibition above about 50%
SENP7 block = SENP7 protease inhibitors, primary screen, biochemical, luminescence, uHTS. recombinant SENP7, Z-RLRGG-aminoluciferin luminescence, 40 min. Sentrin-specific protease 7 (Homo sapiens), Q9BQF6. inhibition, % at 5 µM. AID 434973, 2010. 330,000 compounds, 1.5% hits;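 active means inhibition above about 50% at the single test dose, limit read from the data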;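 further: plate controls were DMSO with enzyme for no effect and no enzyme buffer wells for full effect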
SENP6 block = SENP6 protease inhibitors, primary screen, biochemical, luminescence, uHTS; 330,000 compounds, 1.8% hits; Recombinant SENP6 catalytic domain, aminoluciferin luminescence; inhibition, % at 10 µM; AID 2599, 2010;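 active means inhibition above about 50% at the single tested dose, limit read from the data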;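 further: plate controls were DMSO wells with enzyme for no effect and DMSO wells lacking enzyme for full effect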
SENP1 FRET inh = human SENP1 catalytic domain inhibitors, primary screen, biochemical, FRET, uHTS. Sentrin-specific protease 1 (Homo sapiens), Q9P0U3. recombinant SENP1 catalytic domain, CyPet-SUMO1-YPet FRET cleavage. inhibition, % at 10 µM. 360,000 compounds, 0.21% hits. AID 624204, 2012;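 active means inhibition at least 30% at 10 µM, raw YFP signal under a set limit, fluorescence ratio 0.5 to 1.5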;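 further: 0% = enzyme with DMSO and 100% = no enzyme wells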
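Test system: hSENP1 catalytic domain, recombinant; Amount: 20 pM final SENP1 enzyme; Medium: Tris pH 8 buffer plus EDTA, NaCl, BME, BSA, NP40, catalase; Schedule: 50 min enzyme reaction, room temperature, light-protected; Technique: FRET fluorescence in CFP and YFP emission channels; Controls: no-enzyme wells low, DMSO-plus-enzyme wells high control.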
An asterisk follows results filed as active; i = inactive; / = no result shown. Hits are enriched below; roughly 2.9% of the tested compounds scored in any of these assays.

SMILES	SENP8 block-1	Apaf-1 inh	SENP8 block-2	SENP7 block	SENP6 block	SENP1 FRET inh
CCOC(=O)c1c2c(n(-c3ccc(OC)cc3)c1C)C(=O)C(=O)c1ccccc1-2	110.3*	/	/	/	/	3.1
O=C(CCl)Nc1cccc(-c2cnc3ccccc3n2)c1	-48.4	8.1	-15.0	3.0	-5.2	1.2
CCc1cc2c(nc1CC)CCN(CC/C(C)=N/OC[C@H]1O[C@H](c3ccccc3)C=C[C@@H]1Oc1ccc(OC)cc1)C2	/	43.4*	7.8	3.1	-16.4	/
N#C/C(=C\c1ccc(O)c(O)c1)C(=O)c1ccc(O)c(O)c1	10.9	4.0	81.0*	45.3	83.4*	3.3
C/C(=N\NC(=O)c1cc2ccccc2cc1O)c1ccccn1	-3.9	16.7	89.1*	71.7*	94.6*	16.5
Cc1ccsc1C(=O)Nc1nc2ccccc2[nH]1	i	-12.1	94.7*	98.3*	98.6*	-0.4
O=C1C(=O)c2ccccc2C([O-])=C1[n+]1ccccc1	59.2*	32.4	12.7	6.3	40.5	-0.3
CCOC1=C2[C@@H](CN(S(=O)(=O)c3ccc(C)cc3)[C@H]2c2ccccc2)[C@H]2C(=O)N(Cc3ccccc3)C(=O)[C@H]2C1	6.2	/	/	/	/	6.4
O=C1CCCCCC(=O)[C@H](O)C[C@H](c2ccccc2)O1	1.2	/	/	/	/	1.1
O=C(Nc1ccc(O)c(C(=O)O)c1)Oc1ccccc1	-297.0	-1.5	59.9*	56.2*	76.2*	-1.0
Cc1ccc(S(=O)(=O)N2[C@H](CC(=O)OCc3ccccc3)OC[C@@H]2C(C)C)cc1	15.5	/	/	/	/	-0.5
O=C(O)c1ccc(-c2ccc(-c3ccccc3)cc2)s1	-299.4	15.1	96.7*	101.3*	99.0*	-12.9
O=C(OCc1cc(Cl)ccc1OC(F)F)c1ccc([N+](=O)[O-])o1	/	66.4*	14.1	3.7	16.9	/
CC1CCCC(C)N1/N=C/c1ccc(O)c(O)c1 (centres undefined)	51.1*	1.7	12.1	7.5	1.4	-3.8
CCCCNc1ccc2nsnc2c1[N+](=O)[O-]	11.4	38.4	-4.1	19.7	67.1*	-33.7
CC(=O)Oc1ccc2c(=O)c(-c3ccccc3)coc2c1	-192.6	3.4	22.0	58.8*	20.9	-1.2
Cc1ccc(S(=O)(=O)N2CCOCC2)cc1NC(=O)COC(=O)CNC(=O)c1ccc(Cl)cc1Cl	4.1	10.4	-2.9	-1.5	3.1	0.3
Cc1cc2nc(-c3ccc(Cl)cc3)c(Cc3ccsc3)n2c(C)c1Br	-2.0	/	/	/	/	12.1
COc1ccc(/C=C/c2nc(-c3ccccc3O)n[nH]2)cc1	-57.9	22.0	93.0*	94.7*	95.8*	-3.4
COc1ccc(-c2[nH]n(-c3ccc([N+](=O)[O-])cc3)c(=O)c2C=NCCN2CCNCC2)cc1	/	5.7	3.3	-0.3	13.5	/
CCOC(=O)C1CCN(S(=O)(=O)c2ccc(OC)c(C(=O)N3CCCCCC3)c2)CC1	-0.4	1.8	1.3	-9.2	25.7	0.0
C=CCNC(=O)c1ccc2c3n(nc2c1)-c1ccc(Cl)cc1CO3	-83.6	4.3	19.2	6.0	31.1	-5.8
C#CCOCCOCCOCCNc1nc(N2CCN(C(=O)CCCCCCCCCCNC(=O)[C@H]([C@@H](C)CC)n3cc(CCCCCN)nn3)CC2)nc(N2CCN(C(=O)CCCCCCCCCCNC(=O)[C@H]([C@@H](C)CC)n3cc(CCCCN=C(N)N)nn3)CC2)n1	28.8	71.5*	-13.4	5.8	-65.4	1.3
NC(N)=N/N=C/c1ccccc1	10.7	-8.0	9.1	1.9	-2.7	2.2
COc1ccccc1C(=O)Nc1ccc2nc3n(c(=O)c2c1)CCCC3	-1.4	6.0	1.5	1.9	-8.8	0.5
SMILES	SENP8 block-1	Apaf-1 inh	SENP8 block-2	SENP7 block	SENP6 block	SENP1 FRET inh
Cc1ccc(NC(=O)CSc2nnc(NC(=O)c3ccco3)s2)cc1	-23.5	2.0	-0.5	11.4	14.0	0.8
O=C(Oc1ccc(-c2cnc3ccccc3n2)cc1)c1cccc([N+](=O)[O-])c1	-63.6	1.0	13.6	0.8	23.7	0.6
Cn1nc(-c2ccc(Cl)cc2)c2cc(C(=O)NCCCN3CCCC3)sc21	-197.2	49.2*	-4.7	0.9	-11.5	-2.2
O=C(/C=C/c1cc[n+](CC(=O)c2ccc3cccc4c3c2CC4)cc1)c1ccc2cccc3c2c1CC3	-421.8	58.5*	13.4	16.1	10.8	-35.0
C=CCn1c(O)c(N=Nc2ccccc2[N+](=O)[O-])c2ccccc21	46.5*	/	/	/	/	4.8
O=C(O)/C=C\C(=O)O	7.0	-12.6	8.8	-7.7	-6.2	-0.4
C=C1c2cccc(O)c2C(O)=C2C(=O)[C@]3(O)C(O)=C(C(N)=O)C(=O)[C@@H](N(C)C)[C@@H]3[C@@H](O)[C@H]12	35.7	-2.8	-0.2	1.4	-2.8	31.4*
CN(CC(=O)Nc1ccc(Cl)cc1)CC(=O)N1CCc2ccccc21	22.6	/	/	/	/	-0.1
CCCCCCCCCCCCCCCC[N+](C)(C)CC	8.3	87.5*	-8.2	4.2	-6.2	2.1
CC1=NN(c2ccccc2)C(=O)/C1=C\C=C1\N(C)c2ccccc2C1(C)C	18.1	34.2	6.3	6.0	-7.2	26.7
O=[N+]([O-])c1ccc(O)c(/C=N\N=C2c3ccccc3-c3ccccc32)c1	38.6	2.3	-3.0	3.9	6.7	58.1*
Nc1ccc2oc(-c3cccs3)nc2c1	-323.7	4.8	2.1	16.9	16.3	11.2
CCC(=O)Nc1ccc2c(c1)Cc1cc([N+](=O)[O-])ccc1-2	-29.7	/	/	/	/	-6.1
O=C(/C=C/c1cccs1)Nc1ccncc1	8.8	3.2	10.0	18.6	26.7	1.0
COc1ccc(-n2nc3ccc(N)cc3n2)cc1	i	/	/	/	/	-42.5
COc1ccc(C(=O)c2coc3c2C(=O)C(=O)c2ccccc2-3)cc1	82.9*	19.9	3.7	5.8	30.5	1.5
CN(C)CCOc1ccc(-c2c(-c3ccccc3)sc3ccccc23)cc1	-123.6	77.5*	-23.5	-3.7	-29.2	1.4
C[C@H](CO)N1C[C@H](C)[C@@H](CN(C)C(=O)NC2CCCCC2)Oc2c(NC(=O)Cc3ccccc3)cccc2C1=O	11.6	10.3	-5.6	10.7	-8.8	1.2
